Experimental data reported in ChEMBL document CHEMBL1156562, “4-Amino-2-cyanopyrimidines: novel scaffold for nonpeptidic cathepsin S inhibitors” (Bioorg Med Chem Lett, 2008).
Values after ≈ are worked out from the molar mass of the structure shown. Active and inactive are the calls of the source. The calls are words filed in the database; no cut-off is given here.

How the values were obtained:
Cathepsin S = Cathepsin S (Homo sapiens, UniProt P25774); assay: Inhibition of human recombinant cathepsin S by fluorometric assay
How it was run: (§1)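 Fluorometric inhibition assay with recombinant human enzymes. Cat K and Cat L used Z-Phe-Arg-AMC as substrate. Cat S used L-Leu-Leu-Arg-AMC as substrate. Values reported as IC50.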

Procathepsin L = Procathepsin L (Homo sapiens, UniProt P07711); assay: Inhibition of human recombinant cathepsin L by fluorometric assay; how it was run: as §1
Cathepsin K = molecular target: T1, Cathepsin K (Homo sapiens, UniProt P43235); assay: Inhibition of human recombinant cathepsin K by fluorometric assay; how it was run: as §1
T1 sequence (P43235 whole entry): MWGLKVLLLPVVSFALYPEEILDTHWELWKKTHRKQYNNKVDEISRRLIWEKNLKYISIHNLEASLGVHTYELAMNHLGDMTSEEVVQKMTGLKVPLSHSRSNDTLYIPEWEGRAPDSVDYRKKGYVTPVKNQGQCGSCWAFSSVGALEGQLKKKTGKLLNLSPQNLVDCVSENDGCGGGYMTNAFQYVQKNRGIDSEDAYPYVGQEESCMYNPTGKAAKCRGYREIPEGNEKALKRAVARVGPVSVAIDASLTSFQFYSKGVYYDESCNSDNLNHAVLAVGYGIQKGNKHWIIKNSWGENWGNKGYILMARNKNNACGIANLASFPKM

Homo sapiens = species on record: Homo sapiens; assay: Selectivity for human recombinant cathepsin S over human recombinant cathepsin L
[1] = Clearance in Sprague-Dawley rat at 1 mg/kg, iv and 3 mg/kg, po; format: ADME, organism-based; conditions: in vivo
How it was run: (§2)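 Male Sprague-Dawley rats, cassette dosing. Single iv dose of 1 mg/kg and po dose of 3 mg/kg. Clearance and half-life taken from iv data. Bioavailability and po AUC derived from both routes, with AUC dose-normalized to 1 mg/kg. Values are means of n = 3, with n = 2 for some iv groups.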

[2] = Aqueous solubility at pH 6.8; format: physicochemical
How it was run: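 Thermodynamic solubility, measured at pH 6.8 and 25 °C.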

[3] = Half life in Sprague-Dawley rat at 1 mg/kg, iv; format: ADME, organism-based; design: dose 1 mg/kg, route intravenous; conditions: in vivo; how it was run: as §2
[4] = Bioavailability in Sprague-Dawley rat at 1 mg/kg, iv and 3 mg/kg, po; format: ADME, organism-based; conditions: in vivo; how it was run: as §2
[5] = molecular target: Cathepsin S (Mus musculus) (UniProt O70370); assay: Inhibition of cathepsin S in mouse A20 cells assessed as invariant chain degradation at 1 uM; format: cell-based
How it was run: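 Mouse A20 cells treated at 1 µM. Cellular cathepsin S activity read out as degradation of invariant chain (Ii).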

[6] = Clearance in Sprague-Dawley rat at 1 mg/kg, iv; format: ADME, organism-based; design: dose 1 mg/kg, route intravenous; conditions: in vivo; how it was run: as §2
Rattus norvegicus = assay: Bioavailability in Sprague-Dawley rat at 1 mg/kg, iv; format: ADME, organism-based; conditions: in vivo; how it was run: as §2

Sequence of Procathepsin L (P07711 whole entry): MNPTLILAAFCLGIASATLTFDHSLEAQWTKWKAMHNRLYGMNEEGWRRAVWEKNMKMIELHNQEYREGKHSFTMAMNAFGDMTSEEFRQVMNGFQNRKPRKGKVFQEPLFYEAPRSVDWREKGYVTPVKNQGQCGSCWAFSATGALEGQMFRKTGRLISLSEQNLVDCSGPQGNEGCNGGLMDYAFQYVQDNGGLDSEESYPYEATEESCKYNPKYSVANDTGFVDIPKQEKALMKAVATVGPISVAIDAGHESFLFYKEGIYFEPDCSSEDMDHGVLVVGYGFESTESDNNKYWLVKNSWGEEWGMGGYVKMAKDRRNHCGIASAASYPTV
Sequence of Cathepsin S (P25774 whole entry): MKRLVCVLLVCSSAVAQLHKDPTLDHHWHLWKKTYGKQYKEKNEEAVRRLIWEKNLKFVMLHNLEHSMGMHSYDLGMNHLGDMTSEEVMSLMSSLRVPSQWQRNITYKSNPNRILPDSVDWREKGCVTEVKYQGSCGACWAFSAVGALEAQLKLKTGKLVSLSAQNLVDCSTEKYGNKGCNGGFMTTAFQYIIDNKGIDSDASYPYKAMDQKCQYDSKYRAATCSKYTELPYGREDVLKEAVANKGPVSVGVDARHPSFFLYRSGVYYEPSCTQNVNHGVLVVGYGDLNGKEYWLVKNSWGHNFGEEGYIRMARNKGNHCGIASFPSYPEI

Structure (SMILES)	IC50 (Cathepsin S) [nM]	IC50 (Procathepsin L) [nM]	IC50 (Cathepsin K) [nM]	also measured
N#Cc1ncc(C(=O)NCCc2ccccc2)c(NCC2CCC3(CC2)CC3)n1	15	> 3000	> 3000	–
N#Cc1ncc(C(=O)NCCc2ccccc2)c(NCC2CCCCC2)n1	22	> 2000	15	–
N#Cc1ncc(C(=O)NCCc2ccccc2)c(NCC2CCC(F)(F)CC2)n1	22	> 3000	130	–
CN1CCC(NC(=O)c2cnc(C#N)nc2NCC2CCC3(CC2)CC3)(c2ccccc2)CC1	7	510	–	Selectivity ratio (Homo sapiens): > 100
N#Cc1ncc(C(=O)N[C@H](Cc2ccccc2)CN2CCCC2)c(NCC2CCC3(CC2)CC3)n1	< 1	150	44	clearance [1]: 16.7 mL/min/kg; Selectivity ratio (Homo sapiens): > 100; solubility [2]: 27 µg/mL (≈ 57.1 µM); half-life [3]: 5.7 h; bioavailability [4]: 42%; Activity [5]: Active
N#Cc1ncc(C(=O)NCCc2ccccc2)c(OCC2CCCCC2)n1	14	780	9	–
CN1CCC(Cc2ccccc2)(NC(=O)c2cnc(C#N)nc2NCC2CCC3(CC2)CC3)CC1	2	180	140	Selectivity ratio (Homo sapiens): > 100
CN1CCC(CCOc2nc(C#N)nc(NCC3CCC4(CC3)CC4)c2C(=O)NCCc2ccccc2)CC1	< 1	10	–	–
CN1CCC(Oc2ccc(NC(=O)c3cnc(C#N)nc3NCC3CCC4(CC3)CC4)c(-c3ccccc3)c2)CC1	3	840	–	clearance [1]: 13.3 mL/min/kg; solubility [2]: 2 µg/mL (≈ 3.63 µM); half-life [3]: > 8 h; bioavailability [4]: 66%; Activity [5]: Active
C[C@@](Cc1ccccc1)(CN1CCCC1)NC(=O)c1cnc(C#N)nc1NCC1CCC2(CC1)CC2	21	840	–	–
CN1CCC(CCOc2nc(C#N)nc(NCC3CCC4(CC3)CC4)c2C(=O)NCc2ccccc2)CC1	< 1	270	–	–
N#Cc1ncc(C(=O)NCCc2ccccc2)c(NC2CCCCC2)n1	130	1100	10	–
COc1cc(NC(=O)c2cnc(C#N)nc2NCC2CCC3(CC2)CC3)c(-c2ccccc2)cc1OC	24	> 3000	> 1000	–
CN1CCC(CNC(=O)c2cnc(C#N)nc2NCC2CCC3(CC2)CC3)(c2ccccc2)CC1	6	700	170	clearance [6]: 173 mL/min/kg; Selectivity ratio (Homo sapiens): > 100; solubility [2]: 89 µg/mL (≈ 188 µM); half-life [3]: 3.3 h; F (Rattus norvegicus): 100%; Activity [5]: Active
CN1CCC(CCOc2nc(C#N)nc(NCC3CCC4(CC3)CC4)c2Br)CC1	2	280	100	clearance [1]: 85 mL/min/kg; solubility [2]: 11 µg/mL (≈ 23.8 µM); half-life [3]: 4.6 h; bioavailability [4]: 100%
CNC(=O)c1c(NCC2CCC3(CC2)CC3)nc(C#N)nc1OCCC1CCN(C)CC1	2	120	–	–
CC1(C)CCC(CNc2nc(C#N)ncc2C(=O)NCCc2ccccc2)CC1	93	> 3000	> 3000	–
CN1CCC(CCOc2cc(NCC3CCC4(CC3)CC4)nc(C#N)n2)CC1	22	870	240	–
N#Cc1ncc(C(=O)N[C@H](Cc2ccccn2)CN2CCCC2)c(NCC2CCC3(CC2)CC3)n1	4	480	–	–
CN1CCC(COc2nc(C#N)nc(NCC3CCC4(CC3)CC4)c2C(=O)NCc2ccccc2)CC1	< 1	64	–	–
CN(CC1CCCCC1)c1nc(C#N)ncc1C(=O)NCCc1ccccc1	32	2000	36	–
CN1CCC(Oc2nc(C#N)nc(NCC3CCC4(CC3)CC4)c2C(=O)NCc2ccccc2)CC1	1	100	–	–
N#Cc1ncc(C(=O)N[C@@H](Cc2ccccc2)CN2CCCC2)c(NCC2CCC3(CC2)CC3)n1	23	1500	200	–
